Source: PubChem BioAssay (several laboratories)
KCNK9 inh: KCNK9 potassium channel inhibitors, primary screen, HEK293 cells, thallium flux; Potassium channel subfamily K member 9 (Homo sapiens), Q9NPC2; FluxOR thallium flux fluorescence; hits give low values; B-score at 10 µM; 1.2% of 310,000 active;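 active means ratio B-score over 3 SD below the library mean, with starting fluorescence within 5 SD of its mean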;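 further: negative B-score means less thallium flux so channel inhibition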
KCNQ1 inh: inhibitors of human KCNQ1 channel, primary screen, cell-based, thallium flux, high-throughput; Potassium voltage-gated channel subfamily KQT member 1 (Homo sapiens), P51787; CHO-K1 KCNQ1, FluxOR thallium flux fluorescence; hits give high values; B-score at 10 µM; 1.3% of 310,000 active;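 active means compounds whose thallium flux B-score, printed positive for inhibition, exceeds three library SD while starting fluorescence stays within three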;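 further: channel opened by potassium depolarization with thallium stimulus after 20 min compound exposure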
Target sequence (P51787 whole entry, looked up): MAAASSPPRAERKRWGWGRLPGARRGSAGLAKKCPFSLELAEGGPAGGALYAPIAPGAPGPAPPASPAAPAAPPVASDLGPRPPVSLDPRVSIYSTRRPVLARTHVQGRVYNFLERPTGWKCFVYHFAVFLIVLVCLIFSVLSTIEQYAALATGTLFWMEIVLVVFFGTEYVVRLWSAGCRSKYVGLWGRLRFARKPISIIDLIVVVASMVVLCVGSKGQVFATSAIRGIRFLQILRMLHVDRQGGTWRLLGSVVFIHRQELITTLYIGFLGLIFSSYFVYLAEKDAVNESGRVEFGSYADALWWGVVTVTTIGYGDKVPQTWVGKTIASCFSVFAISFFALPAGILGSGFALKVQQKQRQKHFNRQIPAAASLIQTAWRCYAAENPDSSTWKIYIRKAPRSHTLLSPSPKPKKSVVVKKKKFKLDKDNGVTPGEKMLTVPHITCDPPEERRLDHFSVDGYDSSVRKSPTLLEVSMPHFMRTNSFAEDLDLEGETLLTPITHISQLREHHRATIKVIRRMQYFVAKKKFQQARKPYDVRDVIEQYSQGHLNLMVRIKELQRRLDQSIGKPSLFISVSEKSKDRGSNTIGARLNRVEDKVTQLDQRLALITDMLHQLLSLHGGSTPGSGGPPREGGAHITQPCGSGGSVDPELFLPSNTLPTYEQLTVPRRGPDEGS
hERG protect: hERG rescue from dofetilide block, primary screen, cell-based, CHO-hERG, FluxOR thallium flux, dofetilide IC70. Voltage-gated inwardly rectifying potassium channel KCNH2 (Homo sapiens), Q12809. dofetilide IC70 present. activation (rescue from dofetilide block), less the hit threshold, % at 10 µM. 0.51% of 310,000 active;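 active means activation above the mean of controls blocked by dofetilide plus 5 SD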;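 further: thallium influx through hERG after potassium depolarization seen as dye fluorescence rise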
Cl transport mod: KCC2 cotransporter modulators, thallium flux, primary screen, cell-based, HEK293 KCC2, FluoZin-2 fluorescence, MLSMR. B-score of Tl+ flux slope (higher = more flux/activation; lower = inhibition) at 10 µM. KCC2 cells, thallium flux FluoZin-2 fluorescence. Solute carrier family 12 member 5 (Homo sapiens), Q9H2X9. AID 1456, 2008. 2.2% of 190,000 active;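 active means thallium flux slope and its plate-corrected score both differing from the plate sample mean at a set confidence after two filtering rounds, in either direction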;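 further: slope of fluorescence scaled to starting intensity during 10 to 20 s after thallium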
KCNQ1 act: potentiators or activators of KCNQ1 channel, primary screen, cell-based, thallium flux, high-throughput; Potassium voltage-gated channel subfamily KQT member 1 (Homo sapiens), P51787; CHO-K1 KCNQ1, thallium flux FluxOR fluorescence; hits give high values; B-score at 10 µM; 0.35% of 310,000 active;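 active means fluorescence ratio B-score, a plate-corrected score, at least three library SD, with initial intensity B-score within 5 SD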
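Medium – assay buffer, equal DMSO in all wells · Material – CHO-K1 cell line with stable KCNQ1 potassium channel expression · Signal – kinetic FluxOR thallium fluorescence, 10-s 1-Hz baseline, 110-s post-stimulus read · Compound – single concentration per compound, DMSO matched to controls · Schedule – 37 °C overnight plating, 90-min dark dye load, 20-min compound pretreatment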
KCNK3 block: human KCNK3 channel inhibitors, primary screen, CHO cells, FluxOR thallium flux, B-score; Potassium channel subfamily K member 3 (Homo sapiens), O14649; FluxOR fluorescence; hits give low values; B-score at 10 µM; 0.84% of 340,000 active; AID 602410, 2012;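 active means B-score under library mean minus 4 SD, starting fluorescence ratio at most library mean plus 5 SD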;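 further: more negative B-score means stronger inhibition of thallium flux through KCNK3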
KCNQ1 inh valid: KCNQ1 potassium channel inhibitors, confirmation, cell-based, Tl flux, duplicate; KCNQ1 cell line, FluxOR thallium flux fluorescence; shares compounds with KCNQ1 inh; inhibition, % at 10 µM; 93% of 1,600 active; AID 588353, 2011;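 active means primary screen active, with duplicate mean exceeding buffer control mean plus 3 SD of buffer wells, cut at about 28% in these data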;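 further: 0% = buffer control ratio and 100% = XE991 inhibitor control ratio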
CHO KCNQ1 ctr: thallium flux effects in parental CHO cells, counter-screen for KCNQ1 inhibitor project, cell-based, Tl flux; shares compounds with KCNQ1 inh; fluorescence ratio (Tl flux) at 10 µM; parental CHO-K1, FluxOR thallium flux fluorescence ratio; hits give low values; zero means no signal rise above baseline; 21% of 1,600 active;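 active means mean of duplicate thallium-flux fluorescence ratios in parental host cells more than 5 SD below the buffer control mean, cut at about 0.38 in these data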;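 further: ratio is peak minus minimum fluorescence divided by baseline fluorescence; actives read low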
KCNQ1 APC inh: KCNQ1 channel inhibitors, confirmation, orthogonal assay, cell-based, automated electrophysiology. shares compounds with KCNQ1 inh. KCNQ1-CHO cells, automated patch clamp current. calls only at 10 µM. 20% of 490 active;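 active means KCNQ1 current drop exceeding 3 SD of negative control wells, seen in both duplicate runs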;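 further: steady state current during a 2 s step from -80 to +40 mV; negative values mean current inhibition and positive values mean potentiation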
KCNQ2 spec: KCNQ2 channel inhibition, selectivity assay for KCNQ1 inhibitor project, cell-based; AID 651746, 2012; shares compounds with KCNQ1 inh; inhibition, % at 10 µM; 71% of 1,600 active; KCNQ2 cells, FluxOR thallium flux fluorescence;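 active means mean percent inhibition of the KCNQ2 thallium signal more than 5 SD above the buffer-only control wells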;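 further: KCNQ2 expressed in CHO cells; 0% = buffer control wells and 100% = XE-991 inhibitor control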
KCNQ1 KCNE1 spec: KCNQ1/KCNE1 channel inhibition, selectivity assay for KCNQ1 inhibitor project, CHO-K1 cells, thallium flux, FluxOR | shares compounds with KCNQ1 inh | FluxOR thallium flux fluorescence | inhibition, % at 10 µM | 77% of 1,600 active | AID 652147, 2013;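 active means mean percent inhibition of duplicate wells above the buffer-only control mean plus 3 SD of those controls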;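 further: 0% = buffer only wells and 100% = XE-991 inhibitor control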
* marks the source's active call; other numbers are inactive results; i = inactive; nt = no result shown; + = active, no number. In the library only some 4.1% were active in any assay of this set; here they are far more common.

SMILES | KCNK9 inh | KCNQ1 inh | hERG protect | Cl transport mod | KCNQ1 act | KCNK3 block | KCNQ1 inh valid | CHO KCNQ1 ctr | KCNQ1 APC inh | KCNQ2 spec | KCNQ1 KCNE1 spec
NC(=O)CSc1nc(C23CC4CC(CC(C4)C2)C3)nc2ccccc12 | i | 6* | -16.8 | -0.732 | i | i | 91.0* | 0.385 | i | i | 94.0%*
COc1cccc(OCc2cc(C(=O)N3CCC(c4ccncc4)CC3)no2)c1 | i | 8* | -12.7 | nt | i | i | 111.0* | 0.481 | i | 135.0%* | 98.5%*
COc1cc2c(c(OC)c1O)C(=O)CO2 | i | i | -3.6 | 0.0786 | i | i | nt | nt | nt | nt | nt
N#Cc1c(-c2ccc(Cl)cc2)n(O)c2ccccc12 | nt | nt | nt | nt | nt | i | nt | nt | nt | nt | nt
COCCN(C(=O)CSc1nnc(-c2ccccc2OC)o1)c1c(N)n(CC(C)C)c(=O)[nH]c1=O | i | i | -13.2 | nt | i | i | nt | nt | nt | nt | nt
CC(C)c1ccc(C(=O)Nc2cccnc2)cc1 | i | i | -6.8 | nt | i | i | nt | nt | nt | nt | nt
COc1ccc(-c2cn[nH]c2-c2ccc(OCc3ccccc3)cc2O)cc1 | -6.73* | 7* | -8.7 | 0.813 | i | i | 107.0* | 0.426 | i | 91.3%* | 129.5%*
CCOC(=O)c1ccc(NC(=S)NCCc2ccccc2F)cc1 | i | 8* | -16.7 | 0.728 | i | i | 84.5* | 0.446 | nt | 77.0%* | 50.5%*
CCc1cc(C(c2ccc(F)cc2)N2CCOCC2)c(NC(=O)c2ccccc2)s1 (stereo not given) | i | 10* | -6.7 | -1.16 | i | i | 100.0* | 0.366* | nt | 99.3%* | 154.5%*
COc1ccc(CNC(=O)C[C@H]2C(=O)N(Cc3ccccc3)C[C@@H]2Cc2ccccc2)cc1 | i | i | -2.9 | nt | i | i | nt | nt | nt | nt | nt
NS(=O)(=O)c1ccc(CCNS(=O)(=O)c2ccc(Cl)s2)cc1 | nt | nt | nt | nt | nt | i | nt | nt | nt | nt | nt
COc1ccc(C2C(Oc3ccccc3)C(=O)N2c2cc(C)ccc2C)cc1OC (stereo not given) | i | i | -11.8 | -0.0228 | i | i | nt | nt | nt | nt | nt
COc1cccc(OC)c1Oc1ccc(C(F)(F)F)cn1 | i | 7* | 3.5 | -0.0696 | i | i | 85.0* | 0.437 | nt | i | 82.5%*
CN(C(=O)c1cccc(NC(=O)Cc2ccc(NC(=O)C3CCCN(C(=O)C4CCCC4)C3)cc2)c1)C1CCCCC1 (stereo not given) | nt | nt | nt | nt | nt | i | nt | nt | nt | nt | nt
Cc1ccc(NC(=O)CN(C)C2CCCCC2)cc1Cl | i | i | -2.3 | nt | i | i | nt | nt | nt | nt | nt
Cc1csc2c(N3CCN(C(=O)Nc4ccc(Cl)c(Cl)c4)CC3)ncnc12 | i | 11* | -7.0 | -1.67 | i | i | 159.5* | 0.36* | nt | 90.0%* | +
COc1cc(OC)cc(C(=O)Nc2ccc(-c3nc4ccccc4o3)cc2)c1 | i | 10* | -7.4 | nt | i | i | 129.5* | 0.403 | i | 89.0%* | 69.0%*
